Data: ChEMBL document CHEMBL1212940, “Polyacetylenes from the roots of Polyalthia debilis” (2010)
In brackets after ≈: the same amount, converted by molar mass. Activity calls are given as the source filed them. No cut-off for these calls is given here.

Legend:
[1] = test system: Mycobacterium tuberculosis; assay: Antimycobacterial activity against Mycobacterium tuberculosis H37Ra by microplate alamar blue assay; assay type: functional
Summary of the method: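 Whole-cell microplate Alamar Blue test of M. tuberculosis H37Ra, read out as MIC in µg/mL. Isoniazid and kanamycin sulfate served as reference drugs.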

Candida albicans = assay: Antifungal activity against Candida albicans; assay type: functional, organism-based
KB = assay: Cytotoxicity against human KB cells; assay type: functional, cell-based
NCI-H187 = assay: Cytotoxicity against human NCI-H187 cells; assay type: functional, cell-based
BC1 = assay: Cytotoxicity against human BC1 cells; assay type: functional, cell-based
Plasmodium falciparum = assay: Antimalarial activity against Plasmodium falciparum; assay type: functional, organism-based

Compound	MIC [1] [µg/mL]	Activity (Candida albicans)	Activity (KB)	Activity (NCI-H187)	Activity (BC1)	Activity (Plasmodium falciparum)
CCCC/C=C/C#CC#CCCCCCCCCCC[C@H]1C[C@@H](CO)OC1=O [DEBILISONE C]	12.5 (≈ 32.3 µM)	inactive	inactive	inactive	inactive	inactive
C=CCC/C=C\C#CC#CCCCCCCCCCC[C@H]1C[C@@H](CO)OC1=O	–	inactive	inactive	inactive	inactive	inactive
C=CCC/C=C/C#CC#CCCCCCCCCCC[C@H]1C[C@@H](CO)OC1=O [DEBILISONE E]	25 (≈ 65 µM)	inactive	inactive	inactive	inactive	inactive
C=CCCCCCCC#CCCCCCCCCCC[C@@H]1C[C@@H](CO)OC1=O	–	inactive	inactive	inactive	inactive	inactive
C=CCCCCCCC#CCCCC[C@@H]1C[C@@H](CO)OC1=O	–	inactive	inactive	inactive	inactive	inactive
CCCC/C=C\C#CC#CCCCCCCCCCCCC[C@H]1C[C@@H](CO)OC1=O	–	inactive	inactive	inactive	inactive	inactive
CCCCCCC#CC#CCCCCCCCCCC[C@H]1C[C@@H](CO)OC1=O	–	inactive	inactive	inactive	inactive	inactive
CCCCC[C@H](O)C#CC#CCCCCCCCCCC[C@H]1C[C@@H](CO)OC1=O [DEBILISONE B]	25 (≈ 61.8 µM)	inactive	inactive	inactive	inactive	inactive
